Source: ChEMBL document CHEMBL4020838, “The Discovery of ( S)-1-(6-(3-((4-(1-(Cyclopropanecarbonyl)piperidin-4-yl)-2-methylphenyl)amino)-2,3-dihydro-1 H-inden-4-yl)pyridin-2-yl)-5-methyl-1 H-pyrazole-4-carboxylic Acid, a Soluble Guanylate Cyclase Activator Specifically Designed for Topical Ocular Delivery as a Therapy for Glaucoma” (J Med Chem, 2018)
Activity calls are given as the source filed them. No cut-off for these calls is given here.

What was measured:
[1] = tested on: Cynomolgus monkey; test: Toxicity in laser-induced ocular hypertensive cynomolgus monkey eye at 30 ug administered as single topical dose; set-up: species or system Macaca fascicularis; details: in vivo, topical_or_ocular
[2] = Activation of soluble guanylate cyclase in human GTM3 cells assessed as increase in cGMP production after 30 mins by fluorescence assay; type: cell-based
Summary of the method: (§1)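 Immortalized glaucomatous trabecular meshwork (GTM-3) cells expressing endogenous levels of sGC were used. cGMP was read across a dose range. EC50 and Emax were derived from the dose-response curve.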

[3] = tested on: Oryctolagus cuniculus; test: Toxicity in New Zealand albino rabbit eye up to 300 ug administered as single topical dose measured up to 24 hrs post dose; details: in vivo, topical_or_ocular
[4] = Activation of HUVEC-derived soluble guanylate cyclase expressed in CHOK1 cells assessed as increase in cGMP production after 1 hr by HTRF assay; type: cell-based
Summary of the method: (§2)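 High-throughput assay in Chinese hamster ovary cells expressing sGC. cGMP was measured across a dose range. EC50 and Emax (maximal cGMP produced) were taken from the dose-response curve.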

[5] = tested on: Oryctolagus cuniculus; test: Toxicity in New Zealand albino rabbit assessed as conjunctival hyperemia at 30 ug administered as single topical dose measured up to 24 hrs post dose; details: in vivo, topical_or_ocular
[6] = tested on: Oryctolagus cuniculus; test: Toxicity in New Zealand albino rabbit assessed as excessive blinking at 30 ug administered as single topical dose measured up to 24 hrs post dose; details: in vivo, topical_or_ocular
[7] = tested on: Cynomolgus monkey; test: Reduction of intraocular pressure in laser-induced ocular hypertensive cynomolgus monkey at 300 ug administered as single topical dose; type: functional; details: Macaca fascicularis
Summary of the method: (§3)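 Cynomolgus monkeys with laser-induced elevated IOP received a single topical ocular dose of 300 μg in a 30 μL drop. IOP and ocular signs were observed after dosing.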

[8] = organism: Homo sapiens; test: Activation of soluble guanylate cyclase in human GTM3 cells assessed as increase in cGMP production after 30 mins by fluorescence assay relative to 1-{6-[5-chloro-2-({4-[trans-4-(trifluoromethyl)cyclohexyl]-benzyl}oxy)phenyl)pyridin-2-yl)-5-(trifluoromethyl)-1H-pyrazole-4-carboxylic acid; type: cell-based; summary of the method: as §1
[9] = tested on: Cynomolgus monkey; test: Toxicity in laser-induced ocular hypertensive cynomolgus monkey assessed as ocular irritation at 300 ug administered as single topical dose; set-up: species or system Macaca fascicularis; details: in vivo, topical_or_ocular; summary of the method: as §3
[10] = organism: Homo sapiens; test: Activation of HUVEC-derived soluble guanylate cyclase expressed in CHOK1 cells assessed as increase in cGMP production after 1 hr by HTRF assay relative to 1-{6-[5-chloro-2-({4-[trans-4-(trifluoromethyl)cyclohexyl]-benzyl}oxy)phenyl)pyridin-2-yl)-5-(trifluoromethyl)-1H-pyrazole-4-carboxylic acid; type: cell-based; summary of the method: as §2
[11] = tested on: Cynomolgus monkey; test: Reduction of intraocular pressure in laser-induced ocular hypertensive cynomolgus monkey at 100 ug administered as single topical dose measured at 24 hrs post dose relative to control; type: functional, Macaca fascicularis; set-up: scale not given: the % may be the effect or the level left
Summary of the method: (§4)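 Cynomolgus monkeys with laser-induced elevated IOP received one 30 μL topical ocular drop containing 100 μg of compound, formulated as a suspension. Percent IOP reduction was recorded at 6 h and at 24 h after dosing.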

[12] = tested on: Oryctolagus cuniculus; test: Toxicity in New Zealand albino rabbit assessed as conjunctival hyperemia at 300 ug administered as single topical dose measured up to 24 hrs post dose; details: in vivo, topical_or_ocular
[13] = tested on: Cynomolgus monkey; test: Toxicity in laser-induced ocular hypertensive cynomolgus monkey assessed as conjunctival hyperemia at 300 ug administered as single topical dose; set-up: species or system Macaca fascicularis; details: in vivo, topical_or_ocular; summary of the method: as §3
[14] = tested on: Cynomolgus monkey; test: Toxicity in laser-induced ocular hypertensive cynomolgus monkey assessed as ocular discharge at 300 ug administered as single topical dose; set-up: species or system Macaca fascicularis; details: in vivo, topical_or_ocular; summary of the method: as §3
[15] = tested on: Cynomolgus monkey; test: Reduction of intraocular pressure in laser-induced ocular hypertensive cynomolgus monkey at 100 ug administered as single topical dose measured at 6 hr post dose relative to control; type: functional, Macaca fascicularis; set-up: scale not given: the % may be the effect or the level left; summary of the method: as §4
[16] = tested on: Oryctolagus cuniculus; test: Toxicity in New Zealand albino rabbit assessed as ocular discharge at 300 ug administered as single topical dose measured up to 24 hrs post dose; details: in vivo, topical_or_ocular
[17] = Dissociation constant, pKa of the compound; type: physicochemical
[18] = tested on: Cynomolgus monkey; test: Reduction of intraocular pressure in laser-induced ocular hypertensive cynomolgus monkey at 30 ug administered as single topical dose measured after 6 to 24 hrs; type: functional; details: Macaca fascicularis

## CCc1cc(OCC2=C(c3cccc(-n4ncc(C(=O)O)c4C)n3)CCCC2C)ccc1C1CCN(C(=O)C2CC2)CC1 (single isomer, unassigned; (+)) [listing 1 of 2 here]
[1]
  Activity: Non-Toxic
[2]; Homo sapiens, GTM3, 0.5 h
  EC50: 9 nM
[3]
  Activity: Non-Toxic
[4]
  EC50: < 0.5 nM

## CCc1cc(OCC2=C(c3cccc(-n4ncc(C(=O)O)c4C(F)(F)F)n3)CCCC2C)ccc1C1CCN(C(=O)C2CC2)CC1 (single isomer, unassigned; (+))
[5]
  Activity: Toxic
[2]
  EC50: 6 nM
[4]
  EC50: 1 nM
[6]
  Activity: Toxic

## Cc1cc(C2CCN(C(=O)C3CC3)CC2)ccc1NC1CCc2cccc(-c3cccc(-n4ncc(C(=O)O)c4C(F)(F)F)n3)c21 (single isomer, unassigned; (+)) [listing 1 of 2 here]
[5]
  Activity: Toxic
[2]
  EC50: 3 nM
[4]
  EC50: < 0.5 nM
[6]
  Activity: Toxic

## CCc1c(C)sc(-c2cccc(-n3ncc(C(=O)O)c3C(F)(F)F)n2)c1COc1ccc(C2CCN(C(=O)C3CC3)CC2)cc1C
[7]
  Activity: Active
[8]
  Emax: 93%
[9]
  Activity: Toxic
[2]; Homo sapiens, GTM3, 0.5 h
  EC50: 12 nM
[3]
  Activity: Non-Toxic
[10]
  Emax: 101%
[4]; CHO-K1, 1 h
  EC50: 1 nM

## CCc1cc(OCC2=C(c3cccc(-n4ncc(C(=O)O)c4C(F)(F)F)n3)CCCC2C)ccc1C1CCN(C(=O)C2CC2)CC1 (stereo in doubt; (-)-17)
[2]
  EC50: 170 nM
[4]
  EC50: 9 nM

## CCC(=O)N1CCC(c2ccc(OCc3ccsc3-c3cccc(-n4ncc(C(=O)O)c4C(F)(F)F)n3)c(C)c2)CC1
[11]
  Activity: 10%
[8]
  Emax: 97%
[2]; Homo sapiens, GTM3, 0.5 h
  EC50: 370 nM
[12]
  Activity: Toxic
[13]
  Activity: Toxic
[14]
  Activity: Toxic
[10]
  Emax: 100%
[4]; CHO-K1, 1 h
  EC50: 5.5 nM
[15]
  Activity: 17%
[16]
  Activity: Toxic

## Cc1cc(C2CCN(C(=O)C3CC3)CC2)ccc1NC1CCc2cccc(-c3cccc(-n4ncc(C(=O)O)c4C)n3)c21 (stereo in doubt; (+)-23) [listing 1 of 2 here]
[17]
  pKa: 4.3
[1]
  Activity: Non-Toxic
[2]
  EC50: 5 nM
[3]
  Activity: Non-Toxic
[4]
  EC50: < 0.5 nM

## O=C(O)CCCCN(CCc1ccccc1OCc1ccc(CCc2ccccc2)cc1)Cc1ccc(C(=O)O)cc1 [CINACIGUAT]
[8]
  Emax: 15%
[2]; Homo sapiens, GTM3, 0.5 h
  EC50: 4 nM
[10]
  Emax: 93%
[4]; CHO-K1, 1 h
  EC50: 1 nM

## Cc1cc(C2CCN(C(=O)C3CC3)CC2)ccc1OCC1=C(c2cccc(-n3ncc(C(=O)O)c3C(F)(F)F)n2)CCCC1
[8]
  Emax: 110%
[2]; Homo sapiens, GTM3, 0.5 h
  EC50: 85 nM
[10]
  Emax: 101%
[4]; CHO-K1, 1 h
  EC50: 0.35 nM

## Cc1cc(C2CCN(C(=O)C3CC3)CC2)ccc1OC1CCc2cccc(-c3cccc(-n4ncc(C(=O)O)c4C(F)(F)F)n3)c21 (single isomer, unassigned; (+))
[2]; Homo sapiens, GTM3, 0.5 h
  EC50: 10 nM
[4]
  EC50: 1 nM

## Cc1cc(COc2ccc(C3CCN(C(=O)C4CC4)CC3)cc2C)c(-c2cccc(-n3ncc(C(=O)O)c3C(F)(F)F)n2)s1
[8]
  Emax: 100%
[2]; Homo sapiens, GTM3, 0.5 h
  EC50: 53 nM
[10]
  Emax: 101%
[4]; CHO-K1, 1 h
  EC50: < 0.1 nM

## Cc1cc(C2CCN(C(=O)C3CC3)CC2)ccc1NC1CCc2cccc(-c3cccc(-n4ncc(C(=O)O)c4C(F)(F)F)n3)c21 (single isomer, unassigned; (-))
[2]
  EC50: 1200 nM
[4]
  EC50: 37 nM

## CCc1csc(-c2cccc(-n3ncc(C(=O)O)c3C(F)(F)F)n2)c1COc1ccc(C2CCN(C(=O)C3CC3)CC2)cc1C
[8]
  Emax: 70%
[2]; Homo sapiens, GTM3, 0.5 h
  EC50: 160 nM
[10]
  Emax: 105%
[4]; CHO-K1, 1 h
  EC50: 6 nM

## Cc1cc2c(c(-c3cccc(-n4ncc(C(=O)O)c4C(F)(F)F)n3)c1)C(Nc1ccc(C3CCN(C(=O)C4CC4)CC3)cc1C)CC2 (single isomer, unassigned; (+))
[17]
  pKa: 3.1
[2]; Homo sapiens, GTM3, 0.5 h
  EC50: 55 nM
[4]
  EC50: 1 nM

## CCc1cc(OCC2=C(c3cccc(-n4ncc(C(=O)O)c4C)n3)CCCC2C)ccc1C1CCN(C(=O)C2CC2)CC1 (single isomer, unassigned; (+)) [listing 2 of 2 here]
[8]
  Emax: 120%
[18]
  Activity: Active
[10]
  Emax: 101%

## Cc1cc(C2CCN(C(=O)C3CC3)CC2)ccc1NC1CCc2cccc(-c3cccc(-n4ncc(C(=O)O)c4C)n3)c21 (stereo in doubt; (+)-23) [listing 2 of 2 here]
[8]
  Emax: 106%
[18]
  Activity: Active
[10]
  Emax: 104%

## CCc1cc(COc2ccc(C3CCN(C(=O)C4CC4)CC3)cc2C)c(-c2cccc(-n3ncc(C(=O)O)c3C(F)(F)F)n2)s1
[8]
  Emax: 68%
[2]; Homo sapiens, GTM3, 0.5 h
  EC50: 180 nM
[10]
  Emax: 103%
[4]; CHO-K1, 1 h
  EC50: 2 nM

## CCc1cc(OCC2=C(c3cccc(-n4ncc(C(=O)O)c4C(F)(F)F)n3)CCCC2(C)C)ccc1C1CCN(C(=O)C2CC2)CC1
[8]
  Emax: 71%
[2]; Homo sapiens, GTM3, 0.5 h
  EC50: 140 nM
[10]
  Emax: 99%
[4]; CHO-K1, 1 h
  EC50: 1 nM

## Cc1cc(C2CCN(C(=O)C3CC3)CC2)ccc1OCc1cc(Cl)sc1-c1cccc(-n2ncc(C(=O)O)c2C(F)(F)F)n1
[8]
  Emax: 97%
[2]; Homo sapiens, GTM3, 0.5 h
  EC50: 520 nM
[10]
  Emax: 99%
[4]; CHO-K1, 1 h
  EC50: 0.15 nM

## Cc1cc(C2CCN(C(=O)C3CC3)CC2)ccc1NC1CCc2cccc(-c3cccc(-n4ncc(C(=O)O)c4C(F)(F)F)n3)c21 (single isomer, unassigned; (+)) [listing 2 of 2 here]
[8]
  Emax: 89%
[10]
  Emax: 100%

## Cc1cc(C2CCN(C(=O)C3CC3)CC2)ccc1OCc1c(C)csc1-c1cccc(-n2ncc(C(=O)O)c2C(F)(F)F)n1
[8]
  Emax: 100%
[2]; Homo sapiens, GTM3, 0.5 h
  EC50: 40 nM
[10]
  Emax: 100%
[4]; CHO-K1, 1 h
  EC50: < 0.5 nM

## Cc1cc(C2CCN(C(=O)C3CC3)CC2)ccc1OC1CCc2cccc(-c3cccc(-n4cc(C(=O)O)cn4)n3)c21 (single isomer, unassigned; (+))
[8]
  Emax: 70%
[2]; Homo sapiens, GTM3, 0.5 h
  EC50: 320 nM
[10]
  Emax: 103%
[4]; CHO-K1, 1 h
  EC50: 2.5 nM

## Cc1cc(C2CCN(C(=O)C3CC3)CC2)ccc1NC1CCc2cccc(-c3cccc(-n4ncc(C(=O)O)c4C)n3)c21 (stereo in doubt; (-)-23)
[2]
  EC50: 490 nM
[4]
  EC50: 17 nM
